Assay results of several laboratories.
Lines come from different studies, so protocols differ.
Medium: plasma

SMILES	system	setting	AUC(0-inf)
Cc1ccc(NC(=O)c2ccc(CN3CCN(C)CC3)cc2)cc1Nc1nccc(-c2cncc(-c3oncc3C)c2)n1	male C57BL/6 mouse	oral, 100 mg/kg/day	38000 ng·h/mL
CC(C)(C)c1ccc(O)c(CN(Cc2cc(C(C)(C)C)ccc2O)C2CCC(NC(N)=O)CC2)c1 (stereo not shown)	male C57BL/6 mouse	intraperitoneal, 10 mg/kg, single dose	10800 ng·h/mL
COc1cc(C(=O)N2CCC(N3CCN(C)CC3)CC2)ccc1Nc1ncc2c(n1)N(C)c1ccccc1C(=O)N2C	mouse	intravenous, 1 mg/kg	2970 ng·h/mL
Cc1nc(-c2cnc(NC(C)C)n(C)c2=O)ccc1Oc1ccnc(-c2cnn(C)c2)c1	female mouse	oral, 15 mg/kg, single dose	127000 ng·h/mL
CN1C(=O)c2ccccc2[S@+]([O-])c2ccc(C(=O)NCCc3cccs3)cc21	male C57BL/6 mouse	intraperitoneal, 30 mg/kg, single dose	7840 ng·h/mL
COc1ccc2nccc(N3CCc4c(cc(Cn5ccnc5)cc4-c4cn(C)nc4C(F)(F)F)C3=O)c2c1	male CD-1 mouse	oral, 50 mg/kg	33800 ng·h/mL
Cc1cc(Nc2ccc(S(F)(F)(F)(F)F)cc2)n2ncnc2n1	male Swiss mouse	oral, 100 mg/kg, single dose	942 µM·h
CNC(=O)c1cc(OC)cc2c(N3CCc4c(cc(Cn5ccnc5)cc4-c4cn(C)nc4C(F)(F)F)C3=O)ccnc12	male CD-1 mouse	intravenous, 3 mg/kg	3300 ng·h/mL
COc1nc(-c2cc(C)c(N[C@@H](C)c3cc(F)cc(F)c3)nn2)ccc1-n1cnc(C)c1	male CD-1 mouse	oral, 5 mg/kg, single dose	13800 ng·h/mL
CCNc1nc2c(c(N3CC(=O)Nc4cc(OC)ccc43)n1)CCC2	female C57BL/6 mouse	intravenous, 4 mg/kg, single dose	620 ng·h/mL
COc1ccc2nc(-c3ccccn3)c(N(C)c3ccc(F)cc3)n2c1	male CD-1 mouse	oral, 50 mg/kg, fasted	969 ng·h/mL
Cc1ccc2cncc(N3CCc4c(cc(Cn5ccnc5)cc4-c4cn(C)nc4C(F)(F)F)C3=O)c2c1	male CD-1 mouse	oral, 10 mg/kg	4460 ng·h/mL
Cc1cc(NC(=O)c2cccc3cc(-c4cccc5[nH]nc(N)c45)ccc23)ccc1F	male CD-1 mouse	oral, 10 mg/kg	4940 ng·h/mL
COc1nc(-c2cc(C)c(N[C@@H](C)c3c(F)cc(F)cc3F)nn2)ccc1-n1cnc(C)c1	male CD-1 mouse	intravenous, 1 mg/kg, single dose	2500 ng·h/mL
COc1cc2c(Nc3ccc(Cl)c(Cl)c3F)ncnc2cc1OC[C@@H]1C[C@@H]2CN(C)C[C@@H]2C1	FVB mouse	oral, 70 mg/kg, single dose	83000 ng·h/mL
CC(C)(Nc1nc(-c2ccccn2)nc2ccccc12)c1ccccn1	female BALB/c mouse	intravenous, 1 mg/kg	1460 ng·h/mL
CCc1cc(OC)c2nccc(N3CCc4c(cc(Cn5ccnc5)cc4-c4cn(C)nc4C(F)(F)F)C3=O)c2c1	male CD-1 mouse	oral, 50 mg/kg	108000 ng·h/mL
O=S(=O)(c1ccc(-c2ccc3nccc(Nc4ccncn4)c3c2)cc1)N1CCOCC1	female BALB/c mouse	intraperitoneal, 10 mg/kg	9520 ng·h/mL
CCc1cc(C(=O)NC)c2nccc(N3CCc4c(cc(Cn5ccnc5)cc4-c4cn(C)nc4C(F)(F)F)C3=O)c2c1	male CD-1 mouse	intravenous, 3 mg/kg	4180 ng·h/mL
CNCCN(C)c1cc(C#N)cc(CCc2cc(C)cc(N)n2)c1	male BALB/c mouse	intravenous, 2 mg/kg	181 ng·h/mL
COc1cc(OC)c2nccc(N3CCc4c(cc(Cn5ccnc5)cc4-c4cn(C)nc4C(F)(F)F)C3=O)c2c1	male CD-1 mouse	oral, 50 mg/kg	60600 ng·h/mL
CC[C@H](C)[C@@H]1NC(=O)[C@@](C)(NC(=O)[C@H](CCCNC(=N)N)NC(=O)[C@H](CC(C)C)NC(=O)[C@@H](NC(=O)[C@H](CCC(N)=O)NC(=O)[C@H](CC(C)C)NC(C)=O)[C@@H](C)O)CCCC=CCCC[C@@](C)(C(=O)N[C@@H](CC(C)C)C(=O)N[C@@H](Cc2ccc3ccccc3c2)C(N)=O)NC(=O)[C@H](CCCNC(=N)N)NC(=O)[C@H](CCC(N)=O)NC1=O	male BALB/c mouse	intraperitoneal, 5 mg/kg	102000 ng·h/mL
